Assay results published in ChEMBL document CHEMBL2176962, “Repositioning HIV-1 integrase inhibitors for cancer therapeutics: 1,6-naphthyridine-7-carboxamide as a promising scaffold with drug-like properties” (J Med Chem, 2012).

How the values were obtained:
[1] = target: Receptor tyrosine-protein kinase erbB-2 (Homo sapiens) (UniProt P04626); test: Inhibition of ErbB2 at 10 uM incubated for 60 mins using poly(Glu,Tyr)4:1 substrate and 10 uM ATP by ELISA
Outline: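 ELISA with Poly(Glu,Tyr)4:1 (20 μg/mL) precoated as substrate and 10 μM ATP, in 50 mM HEPES pH 7.4, 20 mM MgCl2, 0.1 mM MnCl2, 0.2 mM Na3VO4, 1 mM DTT. Compound was tested at 10 μM, in duplicate. Kinase reaction ran 60 min at 37 °C. Phosphotyrosine was detected with PY99 and HRP anti-mouse IgG, developed with o-phenylenediamine/H2O2, stopped with H2SO4 and read at 492 nm. Inhibition = [1 − A492 treated/A492 control] × 100%. References: lapatinib (ErbB2) and PP2 (Src), each at 10 μM.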

HEY = test: Cytotoxicity against human HEY cells incubated for 72 hrs by MTT assay; format: functional, cell-based
MDA-MB-435 = test: Cytotoxicity against human MDA-MB-435 cells incubated for 72 hrs by MTT assay; format: functional, cell-based; conditions: MDA-MB-435, 72 h
Outline: (§1)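 Cells were kept in DMEM (MDA-MB-435, MCF7, LNCaP) or RPMI (HT29, HCT116) with 10% heat-inactivated FBS and 2 mM L-glutamine, subconfluent and in exponential growth. They were seeded, allowed to adhere overnight, then exposed continuously to compound (10 mM DMSO stock) for 72 h. MTT was added to 0.3 mg/mL final for 3–4 h at 37 °C, formazan was dissolved in DMSO, and absorbance was read at 570 nm. Runs were in triplicate; IC50 came from log concentration versus percent cell kill.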

HCT-116 [2] = test: Cytotoxicity against p53 expressing human HCT116 cells incubated for 72 hrs by MTT assay; format: functional, cell-based; conditions: HCT-116, 72 h; outline: as §1
SK-BR-3 = test: Cytotoxicity against human SKBR3 cells incubated for 72 hrs by MTT assay; format: functional, cell-based; conditions: SK-BR-3, 72 h
MCF7 = test: Cytotoxicity against human MCF7 cells incubated for 72 hrs by MTT assay; format: functional, cell-based; conditions: MCF7, 72 h; outline: as §1
HCT-116 [3] = test: Cytotoxicity against p53 deficient human HCT116 cells incubated for 72 hrs by MTT assay; format: functional, cell-based; conditions: HCT-116, 72 h; outline: as §1
[4] = target: T1, Human immunodeficiency virus type 1 integrase (Human immunodeficiency virus 1, UniProt Q7ZJM1); test: Inhibition of HIV1 integrase strand transfer activity using [32P]-labeled linear oligonucleotide substrate
T1 sequence (Q7ZJM1 whole entry): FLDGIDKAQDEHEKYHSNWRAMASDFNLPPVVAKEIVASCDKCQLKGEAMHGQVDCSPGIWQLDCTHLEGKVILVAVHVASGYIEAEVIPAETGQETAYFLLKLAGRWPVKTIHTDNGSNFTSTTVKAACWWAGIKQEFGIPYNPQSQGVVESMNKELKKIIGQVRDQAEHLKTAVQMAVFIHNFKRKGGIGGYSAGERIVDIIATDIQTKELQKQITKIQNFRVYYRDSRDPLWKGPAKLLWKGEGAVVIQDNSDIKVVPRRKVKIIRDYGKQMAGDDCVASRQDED

[5] = target: T1, Human immunodeficiency virus type 1 integrase; test: Inhibition of HIV1 integrase 3'-processing activity using [32P]-labeled linear oligonucleotide substrate

Receptor tyrosine-protein kinase erbB-2 (Homo sapiens), sequence (P04626 whole entry): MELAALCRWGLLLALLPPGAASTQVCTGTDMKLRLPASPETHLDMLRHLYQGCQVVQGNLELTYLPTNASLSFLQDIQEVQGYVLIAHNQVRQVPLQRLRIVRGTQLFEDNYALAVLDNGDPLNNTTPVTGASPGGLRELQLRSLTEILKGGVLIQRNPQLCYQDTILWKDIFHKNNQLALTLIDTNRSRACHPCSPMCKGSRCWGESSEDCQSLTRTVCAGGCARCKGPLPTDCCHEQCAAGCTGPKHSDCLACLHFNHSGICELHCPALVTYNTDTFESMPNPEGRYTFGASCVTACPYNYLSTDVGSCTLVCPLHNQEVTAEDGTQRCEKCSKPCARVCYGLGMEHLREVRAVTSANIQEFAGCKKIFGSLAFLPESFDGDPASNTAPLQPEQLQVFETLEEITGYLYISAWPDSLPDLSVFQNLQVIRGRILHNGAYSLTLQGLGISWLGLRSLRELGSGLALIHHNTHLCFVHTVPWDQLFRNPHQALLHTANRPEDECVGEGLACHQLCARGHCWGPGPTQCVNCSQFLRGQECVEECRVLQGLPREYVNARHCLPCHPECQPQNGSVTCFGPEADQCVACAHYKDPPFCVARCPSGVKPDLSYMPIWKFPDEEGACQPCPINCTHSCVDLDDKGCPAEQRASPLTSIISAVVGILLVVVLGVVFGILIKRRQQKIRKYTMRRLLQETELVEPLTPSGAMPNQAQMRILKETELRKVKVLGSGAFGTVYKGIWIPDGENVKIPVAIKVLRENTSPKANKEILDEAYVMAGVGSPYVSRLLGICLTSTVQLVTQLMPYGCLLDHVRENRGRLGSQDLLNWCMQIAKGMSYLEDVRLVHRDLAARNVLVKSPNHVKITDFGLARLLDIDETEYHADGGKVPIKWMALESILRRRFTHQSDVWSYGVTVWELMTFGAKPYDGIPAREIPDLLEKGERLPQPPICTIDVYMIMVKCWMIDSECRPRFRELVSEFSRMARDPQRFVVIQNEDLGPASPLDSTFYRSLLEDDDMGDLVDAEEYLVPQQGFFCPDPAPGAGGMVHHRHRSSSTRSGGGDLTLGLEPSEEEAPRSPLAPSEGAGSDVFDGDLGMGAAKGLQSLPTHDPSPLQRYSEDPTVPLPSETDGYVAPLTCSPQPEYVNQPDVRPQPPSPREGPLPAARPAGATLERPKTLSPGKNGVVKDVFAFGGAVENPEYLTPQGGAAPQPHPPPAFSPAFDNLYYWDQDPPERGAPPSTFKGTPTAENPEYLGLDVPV

| Structure (SMILES) | inhibition [1] [%] | IC50 [4] [µM] | IC50 [5] [µM] | IC50 (HEY) [µM] | IC50 (MDA-MB-435) [µM] | IC50 (HCT-116 [2]) [µM] | IC50 (SK-BR-3) [µM] | IC50 (MCF7) [µM] | IC50 (HCT-116 [3]) [µM] |
| --- | --- | --- | --- | --- | --- | --- | --- | --- | --- |
| C[C@H](NC(=O)c1nc(Br)c2cccnc2c1N[C@H]1CC[C@H](N)CC1)c1ccc(F)cc1 |  |  |  | > 10 | > 10 | > 10 | 9 |  |  |
| N[C@H]1CC[C@H](Nc2c(C(=O)NCc3ccc(Oc4ccccc4)cc3)nc(Br)c3cccnc23)CC1 |  |  |  | 9 | 4 |  |  | 7.9 |  |
| N[C@H]1CC[C@H](Nc2c(C(=O)NC3CCCCC3)nc(Br)c3cccnc23)CC1 |  |  |  | 5.2 | > 10 | > 10 | 4.2 | 5.2 |  |
| N[C@H]1CC[C@H](Nc2c(C(=O)NCc3cccs3)nc(Br)c3cccnc23)CC1 |  |  |  | 11 | 4.1 |  |  | 7.3 |  |
| N[C@H]1CC[C@H](Nc2c(C(=O)NCc3ccc(F)cc3)nc(N3CCCCC3)c3cccnc23)CC1 |  |  |  |  | 5 | 8 | > 10 | 5 | 8.5 |
| CN(C)c1ccc(CNC(=O)c2nc(Br)c3cccnc3c2N[C@H]2CC[C@H](N)CC2)cc1 |  |  |  | 5.3 | 4 |  |  | 5 |  |
| N[C@H]1CC[C@H](Nc2c(C(=O)NCc3cccc(C(F)(F)F)c3)nc(Br)c3cccnc23)CC1 |  |  |  | 12 | 4.2 |  |  | 15 |  |
| N[C@H]1CC[C@H](Nc2c(C(=O)NCc3ccco3)nc(Br)c3cccnc23)CC1 |  |  |  | > 10 | > 10 | > 10 | 10 |  |  |
| N[C@H]1CC[C@H](Nc2c(C(=O)NCc3ccccn3)nc(Br)c3cccnc23)CC1 |  |  |  | > 20 | 4 |  |  | 15 |  |
| COC(=O)c1nc(Br)c2cccnc2c1N[C@H]1CC[C@H](N)CC1 |  |  |  | > 20 | > 20 |  |  | > 20 |  |

Continued, in another order:

| inhibition [1] [%] | IC50 [4] [µM] | IC50 [5] [µM] | Structure (SMILES) | IC50 (HEY) [µM] | IC50 (MDA-MB-435) [µM] | IC50 (HCT-116 [2]) [µM] | IC50 (SK-BR-3) [µM] | IC50 (MCF7) [µM] | IC50 (HCT-116 [3]) [µM] |
| --- | --- | --- | --- | --- | --- | --- | --- | --- | --- |
| 92 |  |  | CS(=O)(=O)CCNCc1ccc(-c2ccc3ncnc(Nc4ccc(OCc5cccc(F)c5)c(Cl)c4)c3c2)o1 |  |  |  |  |  |  |
|  | > 100 | > 100 | CNc1c(C(=O)NCc2ccc(F)cc2)nc(Br)c2cccnc12 |  | > 20 | > 20 |  |  | > 20 |
|  | > 100 | > 100 | NCCNc1c(C(=O)NCc2ccc(F)cc2)nc(Br)c2cccnc12 |  | 12 | > 20 |  | 6 | > 20 |
| 0 |  |  | N[C@H]1CC[C@H](Nc2c(C(=O)NCCc3ccccc3)nc(Br)c3cccnc23)CC1 | 6 | 8 | 8.8 | 7 |  |  |
|  | > 111 | > 111 | C[C@@H](Nc1c(C(=O)NCc2ccc(F)cc2)nc(Br)c2cccnc12)c1ccccc1 |  | > 20 | > 20 |  |  | > 20 |
| 0 |  |  | N[C@H]1CC[C@H](Nc2c(C(=O)NCc3ccc4c(c3)OCO4)nc(Br)c3cccnc23)CC1 | 4 | 7 | 7 | 6 |  |  |
|  | > 100 | > 100 | O=C(NCc1ccc(F)cc1)c1nc(Br)c2cccnc2c1NCc1ccccc1 |  | > 20 | > 20 |  |  | > 20 |
| 0 |  |  | N[C@H]1CC[C@H](Nc2c(C(=O)Nc3ccccc3)nc(Br)c3cccnc23)CC1 | 1 | 1 | 2 | 2 |  |  |
|  | > 100 | > 100 | O=C(NCc1ccc(F)cc1)c1nc(Br)c2cccnc2c1NCCCNc1c(C(=O)NCc2ccc(F)cc2)nc(Br)c2cccnc12 |  | > 20 | > 20 |  |  | > 20 |
|  | > 111 | > 111 | C[C@H](Nc1c(C(=O)NCc2ccc(F)cc2)nc(Br)c2cccnc12)c1ccccc1 |  | > 20 | > 20 |  |  | > 20 |
|  | > 100 | > 100 | O=C(NCc1ccc(F)cc1)c1nc(Br)c2cccnc2c1NCc1ccc(F)cc1 |  | > 20 | > 20 |  |  | > 20 |
